# Compound activity as filed in PubChem.
# Shown are actives, neighbours in structure and some others; about 2.4% of the full set was active somewhere.
# UBC13 inh: inhibitors of human UBC13 polyubiquitin chain formation; P61088; TR-FRET; inhibition, % at 20 µM; actives 0.47% (n = 330,000); in the data active means inhibition above about 45%, passing the limit was not always enough; inconclusive means no clear call, values can overlap the other calls
# DNA FID counter: fluorescent intercalator displacement, NS3 helicase counter-screen; AID 1845; inhibition, % at 7.9 µM; DNA fluorescent intercalator displacement, fluorescence; actives 0.17% (n = 290,000); in the data active means inhibition above about 37%;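 further: higher means more ethidium bromide displaced from hairpin DNA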
# TMEM16A inh: inhibitors of mouse TMEM16A calcium-activated chloride channel | Q8BHY3 | HEK293 TMEM16A/YFP iodide influx fluorescence, ionomycin | normalized B-score (activity score, 25-100; higher = stronger inhibition) at 10 µM | actives 1.2% (n = 310,000) | AID 588511;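 active means ratio plate-corrected score three or more library SD toward inhibition, starting fluorescence score within five deviations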;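 further: score derived from kinetic fluorescence span divided by baseline fluorescence per well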
# Target sequence (Q8BHY3 whole entry, looked up): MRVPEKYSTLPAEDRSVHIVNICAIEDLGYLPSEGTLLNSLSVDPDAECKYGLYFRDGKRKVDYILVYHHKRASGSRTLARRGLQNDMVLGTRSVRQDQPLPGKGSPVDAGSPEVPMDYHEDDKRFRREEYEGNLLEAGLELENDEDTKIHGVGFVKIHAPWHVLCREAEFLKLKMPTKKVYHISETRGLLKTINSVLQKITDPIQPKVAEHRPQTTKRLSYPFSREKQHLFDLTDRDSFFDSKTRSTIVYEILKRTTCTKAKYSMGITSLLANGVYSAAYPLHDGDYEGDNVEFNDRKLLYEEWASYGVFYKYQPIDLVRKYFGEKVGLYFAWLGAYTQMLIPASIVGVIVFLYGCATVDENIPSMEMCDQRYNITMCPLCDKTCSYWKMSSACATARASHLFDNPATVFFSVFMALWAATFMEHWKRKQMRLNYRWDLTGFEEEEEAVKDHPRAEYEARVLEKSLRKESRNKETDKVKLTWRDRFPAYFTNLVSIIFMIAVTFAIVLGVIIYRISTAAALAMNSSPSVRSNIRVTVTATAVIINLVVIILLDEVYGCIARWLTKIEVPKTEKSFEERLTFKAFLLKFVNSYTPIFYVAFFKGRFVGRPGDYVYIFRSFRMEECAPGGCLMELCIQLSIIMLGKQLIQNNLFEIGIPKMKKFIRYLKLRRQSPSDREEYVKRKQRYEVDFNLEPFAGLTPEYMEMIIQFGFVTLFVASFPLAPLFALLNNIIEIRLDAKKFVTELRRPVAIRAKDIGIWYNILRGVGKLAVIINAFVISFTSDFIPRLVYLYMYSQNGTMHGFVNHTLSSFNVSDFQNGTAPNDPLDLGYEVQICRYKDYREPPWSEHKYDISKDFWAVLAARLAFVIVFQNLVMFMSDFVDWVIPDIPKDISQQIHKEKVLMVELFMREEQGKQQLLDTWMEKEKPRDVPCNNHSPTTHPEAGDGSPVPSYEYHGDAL
# Apaf-1 inh: human Apaf-1 inhibition; reconstituted apoptosome caspase-3 activity, DEVD-Rh110 fluorescence; inhibition, % at 20 µM; O14727; actives 0.71% (n = 330,000); active means inhibition of at least 40% at 20 µM
#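 Material: reconstituted apoptosome with Apaf-1, cytochrome c, caspase-9, procaspase-3, dATP; medium: pH 7.5 Hepes buffer with CHAPS, BSA, DTT; also added: cytochrome c and DEVD-Rh110 substrate; timing: 30 min plus 50 min, RT; signal: Rh110 fluorescence intensity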
# ANO1 activ: activators or potentiators of mouse TMEM16A chloride channel | HEK293 TMEM16A/YFP-H148Q/I152L, iodide quench fluorescence; stronger effect = lower value | actives 0.3% (n = 340,000) | B-score at 10 µM;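 active means fluorescence-ratio B-score plate-corrected deviation score at least 3 library SD below zero, with starting fluorescence score within 5 deviations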;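 further: channel opened by trigger with iodide after compound preincubation; score built on the fluorescence ratio of max minus min over baseline; more negative score means more quench and so TMEM16A activation or potentiation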
# Hits are given with their value; . = inactive; ? = inconclusive; / = not tested or not shown.
SMILES,UBC13 inh,DNA FID counter,TMEM16A inh,Apaf-1 inh,ANO1 activ
COc1ccc(OCCC(=O)OCC(=O)NCCC2=CCCCC2)cc1,.,.,.,.,-34
CC(C)c1ccc(OC(=O)c2cccc(S(=O)(=O)N3CCN(C)CC3)c2)cc1,.,.,.,.,.
c1cn2c(NC3CCCCC3)c(-c3ccc(SC4CCCCC4)cc3)nc2cn1,.,/,.,.,.
Cc1ccc(S(=O)(=O)N/N=C2/CC(c3ccccc3)Oc3ccccc32)cc1[N+](=O)[O-] (configuration not stated),.,.,100,.,.
Cc1ccc(S(=O)(=O)N2[C@@H](c3ccc(Cl)cc3)C(C(=O)O)=CC[C@H]2c2ccc(C(C)C)cc2)cc1,.,/,100,.,.
Cc1ccc(C(=O)N2CCN=C2SCc2ccc([N+](=O)[O-])cc2)cc1,.,.,.,.,-5.8
CC(C)C1O/C(=N/C(=O)Nc2ccc(Cl)c(Cl)c2)NC1=O (configuration not stated),.,.,100,.,.
COc1ccc(C2=NOC(C)(c3nnc(-c4ccncc4)o3)C2)cc1 (configuration not stated),.,/,.,.,.
C#CCOCCOCCOCCNc1nc(N2CCOCC2)nc(N2CCN(C(=O)[C@H](CCCCN)n3cc([C@@H](N)C(C)CC)nn3)CC2)n1 (some centres not stated),.,38.3,.,.,.
CCCCN(Cc1ccccc1)C(=O)C1CCC(=O)N(CCc2ccccn2)C1 (configuration not stated),.,.,.,.,.
CCN(CC)S(=O)(=O)c1ccc(N2CCCC2)c(NC(=O)c2ccc(N3CCCC3=O)cc2)c1,.,/,.,.,.
Cc1[nH]c2ccccc2c1C(=O)/C=C/c1ccccc1,.,.,100,.,.
O=C(CSc1nnc(-c2ccccc2)c(-c2ccccc2)n1)NC1CCS(=O)(=O)C1 (configuration not stated),.,.,.,.,.
Cc1sc(N(C(=O)CCc2ccccc2)c2ccc(C(=O)O)cc2)nc1-c1ccccc1,.,.,25,.,.
O=C(Cn1c(=O)oc2ccccc21)Nc1ccc(S(=O)(=O)N2CCCCC2)cc1,.,.,.,.,-6.45
CNS(=O)(=O)c1cccc(C(=O)OCc2cc(=O)oc3c(C)c(O)ccc23)c1,.,.,100,.,.
O=C(Nc1ccc(S(=O)(=O)N2CCCCC2)cc1)c1ccc(CN2CCOCC2)cc1,.,.,100,.,.
O=[N+]([O-])c1ccc(OC(F)F)c(/C=N/n2cnnc2)c1,.,.,.,.,.
CCOC(=O)N1CCN(c2ccc(C(=O)c3cccc(F)c3)cc2)CC1,.,.,25,.,.
O=S(=O)(N/N=C1/CC(c2ccccc2)Oc2ccccc21)c1ccc(Br)cc1 (configuration not stated),.,.,25,.,.
COc1cc(/C=C2/SC(=S)N(c3c(C)n(C)n(-c4ccccc4)c3=O)C2=O)ccc1O,.,.,.,.,-8.1
Cc1nnc(SCC(=O)NC(=O)Nc2ccc3c(c2)OCCO3)n1N,.,.,.,.,.
O=C1CC(CC(=O)N/N=C/c2ccccc2[N+](=O)[O-])=NN1,.,.,.,45.9,.
O=C(Cc1cc(=O)[nH][nH]1)N/N=C/c1c(F)cccc1Cl,.,.,.,.,.
CCOC(=O)c1cccnc1SCc1cc(=O)n2ccccc2n1,.,.,25,.,.
SMILES,UBC13 inh,DNA FID counter,TMEM16A inh,Apaf-1 inh,ANO1 activ
Cc1ccc2nc3c(nc2c1C)C(O)=C3O,.,.,.,.,.
CC1CCN(C(CNS(=O)(=O)c2ccccc2)c2ccccc2)CC1 (configuration not stated),.,/,/,.,.
OCC(O)CNC(=S)NC1CCCCC1 (configuration not stated),.,.,.,.,.
Cc1ccc2ncnc(NCCCN3CCOCC3)c2c1,.,.,.,.,.
Cc1nc2cc(NCc3ccccc3O)ccc2n1Cc1ccccc1,.,.,.,.,.
COc1ccc(F)cc1COc1nc(C)nc2ccccc12,.,.,.,.,.
Cc1cccc(/C=C/C(=O)c2cc(Br)ccc(=O)c2O)c1,.,.,25,.,.
C1=C(CCNc2ncnc3nc[nH]c23)CCCC1,.,.,25,.,.
CCCC[n+]1ccn(C2=C([O-])c3ccccc3C(=O)/C2=N\S(=O)(=O)c2ccccc2)c1,.,.,.,59,.
O=S(=O)(Nc1ccc(N2CCOCC2)cc1)c1cccs1,.,.,.,.,.
COc1ccccc1C(CC(=O)Nc1ccc(Cl)cc1)c1ccc(OC(C)C)cc1 (configuration not stated),.,.,.,.,.
CC(=O)c1ccc(S(=O)(=O)N(C)CCCC(=O)NCc2ccc3c(c2)OCO3)cc1,.,/,/,.,-5.8
CC(C)C(=O)OCc1cn(-c2ccc(Cl)c(Cl)c2)nn1,.,.,.,.,.
CC(C)(C)C(=O)NC(=S)NNC(=O)c1sc2ccccc2c1Cl,.,.,100,.,-11.8
NS(=O)(=O)c1ccc(CCNC(=O)CNC(=O)COc2ccccc2)cc1,.,.,.,.,-4.7
O=C(C1=C[C@@H](c2ccccc2)C[C@@H](OCCCCO)O1)N1CCOCC1,.,.,100,.,.
Cc1ccc(F)c(NC(=O)/C(C#N)=C(\O)c2ccc(C(C)(C)C)cc2)c1,.,.,25,.,.
COc1ccc(NS(=O)(=O)c2ccc(NC(=O)c3ccc(CN4CCOCC4)cc3)cc2)cc1,.,.,.,.,.
Clc1ccc(OCCCCCN2CCCC2)c(Br)c1,.,.,.,.,.
Cc1ccccc1C(=O)N1CCN(c2ncccn2)CC1,.,.,.,.,.
COc1cccc(C2=NOC(C(=O)NC(C)C)C2)c1 (configuration not stated),.,.,25,.,.
CCOC(=O)Cn1nc(-c2ccccc2)nc1-c1ccccc1,.,.,.,.,.
Fc1ccc(Cn2ccc(-c3cnc(-c4ccccc4)s3)n2)cc1,.,.,100,.,.
CCO[C@@H]1OC(C(=O)N2CCN(Cc3ccc4c(c3)OCO4)CC2)=C[C@H](c2ccc(Br)cc2)[C@H]1CCCO,.,.,.,.,.
Cc1cc(Br)ccc1OCCNCc1ccccc1,.,38,.,.,.
SMILES,UBC13 inh,DNA FID counter,TMEM16A inh,Apaf-1 inh,ANO1 activ
CC(=O)N(CCCc1ccc(C(C)(C)C)cc1)CCCN(C)C,.,38.3,.,.,.
O=C(c1ccccc1NS(=O)(=O)c1ccc(F)cc1F)N1CCCCC1,.,/,/,.,.
CSc1cccc(NC(=O)/C=C/c2ccccc2)c1,.,.,.,.,.
CCS(=O)(=O)c1nc2ccccc2n1Cc1ccccn1,.,.,.,.,.
CNCCCOc1ccc(C(C)(C)c2ccccc2)cc1,/,.,/,/,/
Cc1ccc(OCC(=O)Nc2ccc(N3CCCC3)cc2)cc1C,.,.,.,.,.
